Results from ChEMBL document CHEMBL1125462, “Substituent variation in azabicyclic triazole- and tetrazole-based muscarinic receptor ligands” (J Med Chem, 1992).

Assays:
[1] = target: Muscarinic acetylcholine receptor; assay: In vitro displacement of [3H]quinuclidinyl benzilate (QNB) from rat cerebral cortex muscarinic receptor.; type: tissue-based
[2] = target: Muscarinic acetylcholine receptor; assay: In vitro ability to displace [3H]oxotremorine-M (OXO-M) from rat cerebral cortex muscarinic receptor.; type: tissue-based
[3] = target: Muscarinic acetylcholine receptor; assay: In vitro ability to displace [3H]oxotremorine-M (OXO-M) from rat cerebral cortex muscarinic acetylcholine receptor; type: tissue-based
Summary of the method: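 Hooded Lister rat cerebral cortex homogenised in ice-cold 50 mM Tris pH 7.7 (at 25 °C), washed by repeated 25000g spins, stored at -20 °C. Incubation buffer with 2 mM MgCl2; 37 °C, 30 min; filtered on GF/B filters presoaked in 0.05% polyethylenamine; scintillation counting. Seven concentrations; geometric mean of at least two separate experiments; IC50 (nM).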

[4] = target: Muscarinic acetylcholine receptor; assay: In vitro ability to displace [3H]quinuclidinyl benzilate (QNB) from rat cerebral cortex muscarinic acetylcholine receptor; type: tissue-based
Summary of the method: (§1)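 Washed Hooded Lister rat cerebral cortex membranes (50 mM Tris pH 7.7), diluted from stored stock, incubated with test compound and 0.27 nM [3H]QNB at 37 °C for 30 min. GF/B filtration, ice-cold buffer washes, scintillation counting. Nonspecific binding typically 25% of total. Seven concentrations; geometric mean of separate experiments; IC50 (nM).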

[5] = target: Muscarinic acetylcholine receptor (Rattus norvegicus) (UniProt P08482+P08483+P08485+P08911+P10980); assay: Ratio of Compound (IC50(nM) of QNB/ IC50(nM) of OXO-M); type: protein assay
[6] = target: Muscarinic acetylcholine receptor; assay: In vitro ability to displace [3H]oxotremorine-M (OXO-M) from rat cerebral cortex Muscarinic acetylcholine receptor; type: tissue-based
[7] = target: Muscarinic acetylcholine receptor; assay: In vitro ability to displace [3H]quinuclidinyl benzilate (QNB) from rat cerebral cortexMuscarinic acetylcholine receptor; type: tissue-based, Cerebral cortex; summary of the method: as §1
[8] = target: Muscarinic acetylcholine receptor; assay: In vitro ability to displace [3H]quinuclidinyl benzilate (QNB) from rat cerebral cortex Muscarinic acetylcholine receptor; type: tissue-based

Work on `Cc1ncn([C@H]2CN3CC[C@H]2C3)n1` yielded an IC50 [1] of 4300 nM and an IC50 [2] of 17 nM.
`Cn1ncc([C@@H]2CN3CC[C@H]2C3)n1` showed an IC50 [1] of 13500 nM and an IC50 [2] of 16 nM.
`O=[N+]([O-])c1ncn([C@H]2CN3CC[C@H]2C3)n1` showed an IC50 [1] of 35600 nM and an IC50 [2] of 4100 nM.
For `c1nnn([C@H]2CN3CC[C@H]2C3)n1`, the IC50 [1] was 14300 nM and the IC50 [2] was 30 nM.
`Cc1nnn(C2CN3CCC2CC3)n1` (stereo unspecified) was tested, and the IC50 [2] was 31 nM.
`Cn1ncc(C23CCN(CC2)C3)n1` was tested, and the IC50 [1] was 14400 nM and the IC50 [2] was 35 nM.
Molecule `Nc1ncn(C23CCCN(CC2)C3)n1` (stereo unspecified) has an IC50 [1] of 3900 nM and an IC50 [2] of 13 nM.
Work on `Clc1nnn([C@H]2CN3CC[C@H]2C3)n1` yielded an IC50 [3] of 7.6 nM, an IC50 [4] of 630 nM and a Ratio [5] of 83.
For `Cc1nnn([C@H]2CN3CC[C@H]2C3)n1`, the IC50 [1] was 1900 nM and the IC50 [2] was 4.2 nM.
With `O=C1CCCN1CC#CCN1CCCC1` the Ratio [5] was 190.
`Cn1ncc([C@H]2CN3CC[C@H]2C3)n1` gave an IC50 [1] of 2800 nM and an IC50 [2] of 5.4 nM.
For `c1ncn(C23CCCN(CC2)C3)n1` (stereo unspecified), the IC50 [1] was 3600 nM and the IC50 [2] was 12 nM.
`Cn1ncc(C23CCCN(CC2)C3)n1` (stereo unspecified) was tested, and the IC50 [1] was 3100 nM and the IC50 [2] was 14 nM.
`N#Cc1nnn(C2CN3CCC2CC3)n1` (stereo unspecified) showed an IC50 [1] of 5200 nM and an IC50 [2] of 1400 nM.
`Nc1ncn([C@H]2CN3CC[C@H]2C3)n1` was tested, and the IC50 [1] was 3600 nM and the IC50 [2] was 18 nM.
`Clc1ncn([C@H]2CN3CC[C@H]2C3)n1` was tested, and the IC50 [6] was 14 nM and the IC50 [7] was 1290 nM.
For `Nc1nnn(C2CN3CCC2CC3)n1` (stereo unspecified), the IC50 [1] was 4400 nM and the IC50 [2] was 38 nM.
In the case of `Cn1nnc(C23CCCN(CC2)C3)n1` (stereo unspecified), the IC50 [1] was 5700 nM and the IC50 [2] was 100 nM.
Work on `c1ncn([C@H]2CN3CC[C@H]2C3)n1` yielded an IC50 [1] of 38200 nM and an IC50 [2] of 79 nM.
For `c1nnn(C23CCCN(CC2)C3)n1` (stereo unspecified), the IC50 [1] was 7200 nM and the IC50 [2] was 19 nM.
For `Brc1ncn([C@H]2CN3CC[C@H]2C3)n1`, the IC50 [6] was 31 nM and the IC50 [8] was 3040 nM.
`Brc1nnn([C@H]2CN3CC[C@H]2C3)n1` gave an IC50 [3] of 7.4 nM, an IC50 [4] of 822 nM and a Ratio [5] of 111.
With `Cn1nnc(C23CCN(CC2)C3)n1` the IC50 [1] was 46700 nM and the IC50 [2] was 250 nM.
Molecule `Ic1nnn([C@H]2CN3CC[C@H]2C3)n1` has an IC50 [3] of 48 nM, an IC50 [4] of 372 nM and a Ratio [5] of 8.
`Clc1nnn(C2CN3CCC2CC3)n1` (stereo unspecified) was tested, and the IC50 [3] was 27 nM, the IC50 [4] was 578 nM and the Ratio [5] was 21.
Molecule `OC(c1ccccc1)(c1ccccc1)c1nnn(C2CN3CCC2CC3)n1` (stereo unspecified) has an IC50 [1] of 2.8 nM and an IC50 [2] of 3.6 nM.
`Cc1nnn(C23CCCN(CC2)C3)n1` (stereo unspecified) showed an IC50 [1] of 1925 nM and an IC50 [2] of 14 nM.
For `Cn1nnc([C@@H]2CN3CC[C@H]2C3)n1`, the IC50 [1] was 30600 nM and the IC50 [2] was 325 nM.
`Nc1nnn(C23CCCN(CC2)C3)n1` (stereo unspecified) was tested, and the IC50 [1] was 2670 nM and the IC50 [2] was 5.9 nM.
`Brc1nnn(C23CCCN(CC2)C3)n1` (stereo unspecified) was tested, and the IC50 [6] was 5.5 nM and the IC50 [8] was 279 nM.
`c1ncn(C23CCN(CC2)C3)n1` showed an IC50 [1] of 39900 nM and an IC50 [2] of 79 nM.
`Clc1nnn(C23CCCN(CC2)C3)n1` (stereo unspecified) showed an IC50 [3] of 3.5 nM, an IC50 [4] of 332 nM and a Ratio [5] of 95.
`Cc1ncn(C23CCN(CC2)C3)n1` showed an IC50 [1] of 14900 nM and an IC50 [2] of 86 nM.
`Ic1nnn(C2CN3CCC2CC3)n1` (stereo unspecified) showed an IC50 [3] of 43 nM, an IC50 [4] of 216 nM and a Ratio [5] of 5.
In the case of `Cn1nnc([C@H]2CN3CC[C@H]2C3)n1`, the IC50 [1] was 2900 nM and the IC50 [2] was 11 nM.
`Nc1nnn([C@H]2CN3CC[C@H]2C3)n1` gave an IC50 [1] of 4360 nM and an IC50 [2] of 2.6 nM.
In the case of `Brc1nnn(C2CN3CCC2CC3)n1` (stereo unspecified), the IC50 [3] was 20 nM, the IC50 [4] was 488 nM and the Ratio [5] was 25.
`Cc1ncn(C23CCCN(CC2)C3)n1` (stereo unspecified) was tested, and the IC50 [1] was 2100 nM and the IC50 [2] was 12 nM.
